We go through 10 compounds from ChEMBL document CHEMBL2093137, “WHO-TDR NTD Screening”.

Values after ≈ are worked out from the molar mass of the structure shown.

The subject of data set [1] is Trypanosoma brucei brucei. Nature of the data set: WHO-TDR: Human African Trypanosomiasis (HAT). The format is functional, organism-based. The note with it: Squib-427. The gist of the method: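 Whole-organism screen of a 10,000-compound diverse library from Life Chemicals, filtered for drug-likeness and reactive groups, against bloodstream forms of Trypanosoma brucei Squib 427 strain. The assay followed previously published standard procedures, with reference drugs as positive controls. Antiparasitic potency is reported as IC50.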

Data set [2] concerns Onchocerca ochengi. Nature of the data set: WHO-TDR: Onchocerciasis. The format is functional. More on the design: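 at 12.5 µM on microfilariae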. The essentials: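 Percent inhibition and IC50 describe activity against microfilariae of Onchocerca ochengi or Onchocerca lienalis, used as animal-pathogen substitutes for the human parasite. The compounds tested made up a 10,000-member diverse library from Life Chemicals.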

The subject of data set [3] is Leishmania infantum. Briefly: WHO-TDR: Leishmaniasis. The format is functional, organism-based, Mus musculus. The note with it: Macrophage. The essentials: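 Whole-organism screen of a 10,000-compound diverse library from Life Chemicals, filtered for drug-likeness and reactive groups, against intracellular amastigotes of Leishmania infantum MHOM/MA(BE)/67 in murine peritoneal macrophage host cells. The assay followed previously published standard procedures, with a reference drug as positive control. Antiparasitic potency is reported as IC50.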

The test system of data set [4] is Plasmodium falciparum K1. Nature of the data set: WHO-TDR: Malaria. The format is functional, organism-based, Homo sapiens. The following applies: Erythrocyte. The essentials: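 Whole-organism screen of a 10,000-compound diverse library from Life Chemicals, filtered for drug-likeness and reactive groups, against intra-erythrocytic Plasmodium falciparum K1 strain in human red blood cells. The assay followed previously published standard procedures, with a reference drug as positive control. Antiplasmodial potency is reported as IC50.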

Data set [5] concerns Brugia malayi. Nature of the data set: WHO-TDR: Lymphatic Filariasis. The format is functional. More on the design: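 tested at 10 µM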. The essentials:
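The screening set was a 10,000-compound diverse library from Life Chemicals, filtered for drug-likeness and for reactive groups. It was run against Brugia malayi microfilariae as whole organisms, using previously published standard procedures. Reference drugs acted as positive controls, and activity is reported both as percent inhibition and as IC50.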

For data set [6], the system named is Schistosoma mansoni. Nature of the data set: WHO-TDR: Schistosomiasis. The format is functional. More on the design: concentration or dose not given beside the values. The essentials: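 Percent inhibition and IC50 describe activity against whole Schistosoma mansoni worms of the Puerto Rican strain, tested as larvae and/or adults. The compounds screened were a diverse set of 10,000 from Life Chemicals, filtered for drug-likeness and reactive groups. Testing followed previously published standard procedures, with a reference drug as positive control.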

Data set [7] deals with Trypanosoma cruzi. Nature of the data set: WHO-TDR: Chagas disease. The format is functional, organism-based, Homo sapiens. The following applies: MRC5. The gist of the method:
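Each IC50 reflects antiparasitic potency against intracellular amastigotes of Trypanosoma cruzi Tulahuen CL2 beta-galactosidase strain. These were cultured in MRC-5SV2 human lung fibroblasts and exposed to a 10,000-compound diverse Life Chemicals library screened according to published standard procedures with a reference drug as positive control.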

Data set [8] in a line: WHO-TDR: Cytotoxicity. The format is toxicity, cell-based. The following applies: human, MRC5 cells.

As for `CC1Cc2ccccc2N1C(=O)Cc1csc(NC(=O)c2ccc[nH]c2=O)n1` (stereo not given), the IC50 in data set [1], in data set [3], in data set [4], in data set [7] and in data set [8] was greater than 11.8 µg/mL in each case. The % Inhibition (usually the percentage by which the read-out fell short of the control) in data set [2] is on record as 50%; in data set [5] it was 20%; in data set [6], 100%.
On to `O=S(=O)(c1ccc(Cl)s1)N1CCN(c2ccc(-c3ccccn3)nn2)CC1`, for which the IC50 – broadly, the point on the concentration scale where inhibition reaches its midpoint – in data set [1] was greater than 12.7 µg/mL; in data set [3], greater than 12.7 µg/mL; in data set [4], greater than 12.7 µg/mL; in data set [7] it was 0.438 µg/mL (≈ 1.04 µM); in data set [8], greater than 12.7 µg/mL. Besides, the “% Inhibition” value in data set [2], in data set [5] and in data set [6] was 0% in each case.
Take `CCOc1cccc2sc(N(CCCn3ccnc3)C(=O)c3cccs3)nc12`: the IC50 was 4.31 µg/mL (≈ 10.4 µM) in data set [1]; greater than 13.5 µg/mL in data set [3]; 0.573 µg/mL (≈ 1.39 µM) in data set [4]; 4.08 µg/mL (≈ 9.88 µM) in data set [7]; 5.87 µg/mL (≈ 14.2 µM) in data set [8]. Moreover, the “% Inhibition” value in data set [2] was 100%; in data set [5], 0%; in data set [6] it was 0%.
`CCCC(=O)N1CCN(c2ccc(Nc3ccncc3)nn2)CC1`: the IC50 was greater than 9.79 µg/mL in data set [1]; 0.317 µg/mL (≈ 0.971 µM) in data set [3]; greater than 9.79 µg/mL in data set [4]; greater than 9.79 µg/mL in data set [7]; greater than 9.79 µg/mL in data set [8]. Besides, the “% Inhibition” value in data set [2], in data set [5] and in data set [6] was 0% each time.
For the compound `Cc1ccc(-n2ncc3c(=O)[nH]c(-n4nc(C)cc4NC(=O)C4CC4)nc32)cc1`, the IC50 worked out at 0.378 µg/mL (≈ 0.971 µM) in data set [1]; 0.313 µg/mL (≈ 0.804 µM) in data set [3]; 0.637 µg/mL (≈ 1.64 µM) in data set [4]; 0.214 µg/mL (≈ 0.55 µM) in data set [7]; 0.591 µg/mL (≈ 1.52 µM) in data set [8]. For the same compound, the figures for the “% Inhibition” value in data set [2], in data set [5] and in data set [6] were 100%, 0% and 0%, respectively.
In the case of `CCn1nc(C(=O)Nc2nnc(-c3ccc4c(c3)CCCC4)o2)cc1C`, the IC50 in data set [1], in data set [3], in data set [4], in data set [7] and in data set [8] was greater than 10.5 µg/mL each time. Besides, the “% Inhibition” value in data set [2] was 100%; in data set [5], 0%; in data set [6] it was 16.7%.
Turning to `CC1CCc2[nH]nc(-c3nc(-c4ccc(Cl)cc4)no3)c2C1` (stereo not given), the IC50 was greater than 9.44 µg/mL in data set [1]; greater than 9.44 µg/mL in data set [3]; greater than 9.44 µg/mL in data set [4]; 5.55 µg/mL (≈ 17.6 µM) in data set [7]; greater than 9.44 µg/mL in data set [8]. The “% Inhibition” value in data set [2] is listed as 100%; in data set [5], 0%; in data set [6], 0%.
In the case of `Cc1cccc2sc(N(CCCn3ccnc3)C(=O)c3ccc(Cl)s3)nc12`, the IC50 was greater than 13.6 µg/mL in data set [1]; greater than 13.6 µg/mL in data set [3]; 0.619 µg/mL (≈ 1.48 µM) in data set [4]; 1.22 µg/mL (≈ 2.93 µM) in data set [7]; 5.04 µg/mL (≈ 12.1 µM) in data set [8]. The “% Inhibition” value is 100% in data set [2], 0% in data set [5] and 0% in data set [6].
For `Cc1cccc(Nc2ccc(NCCNC(=O)Nc3ccccc3)nn2)n1`, the IC50 in data set [1] is greater than 10.9 µg/mL; in data set [3] it was greater than 10.9 µg/mL; in data set [4] it was 4.75 µg/mL (≈ 13.1 µM); in data set [7], greater than 10.9 µg/mL; in data set [8], 10.4 µg/mL (≈ 28.7 µM). For the same compound, the entries for the “% Inhibition” value in data set [2], in data set [5] and in data set [6] were 100%, 0% and 0%, respectively.
Take `O=C(c1cccc(F)c1)N(CCCn1ccnc1)c1nc2ccc(F)cc2s1`: the IC50 in data set [1] was 4.17 µg/mL (≈ 10.5 µM); in data set [3], greater than 13 µg/mL; in data set [4], 0.745 µg/mL (≈ 1.87 µM); in data set [7] it was 3.32 µg/mL (≈ 8.33 µM); in data set [8], greater than 13 µg/mL. Moreover, the figures for the “% Inhibition” value in data set [2], in data set [5] and in data set [6] were 100%, 0% and 0%, respectively.
